Reference: ChEMBL document CHEMBL3751704, “Diarylthiophenes as inhibitors of the pore-forming protein perforin” (Bioorg Med Chem Lett, 2016)
Activity calls are given as the source filed them. The rule behind the calls is not given here.

Target: T1, Perforin-1 (Homo sapiens) (UniProt P14222)
T1 sequence (whole entry): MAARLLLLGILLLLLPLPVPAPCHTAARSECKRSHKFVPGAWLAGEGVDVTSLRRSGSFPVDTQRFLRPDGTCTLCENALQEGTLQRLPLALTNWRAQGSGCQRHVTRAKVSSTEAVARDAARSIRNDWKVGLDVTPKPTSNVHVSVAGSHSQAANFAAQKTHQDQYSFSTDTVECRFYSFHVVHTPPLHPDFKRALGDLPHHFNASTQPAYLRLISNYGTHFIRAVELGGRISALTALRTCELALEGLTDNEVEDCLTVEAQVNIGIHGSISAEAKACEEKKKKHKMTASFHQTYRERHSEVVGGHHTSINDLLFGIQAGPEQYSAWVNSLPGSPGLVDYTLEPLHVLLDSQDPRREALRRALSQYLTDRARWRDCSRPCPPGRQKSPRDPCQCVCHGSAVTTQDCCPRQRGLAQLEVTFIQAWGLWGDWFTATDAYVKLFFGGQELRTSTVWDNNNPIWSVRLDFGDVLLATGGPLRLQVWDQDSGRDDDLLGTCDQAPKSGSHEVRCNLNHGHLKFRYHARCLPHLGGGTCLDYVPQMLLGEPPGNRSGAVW
Experiment: Inhibition of perforin released from human KHYG-1 NK cells assessed as inhibition of perforin mediated lysis of human K562 cells at 20 uM by measuring 51Cr release incubated for 20 mins by gamma counting analysis relative to control
Type: cell-based
Conditions: in the assay text read “incubated for 30 mins” for “incubated for 20 mins”
In short: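 KHYG-1 human NK effector cells preincubated with inhibitor (20 μM) in medium for 30 min at room temperature. 51Cr-labelled K562 leukaemia target cells then added and incubated 4 h at 37 °C. Lysis read as 51Cr release. Percent inhibition calculated against untreated control.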

- inhibition: inactive
Compound: CS(=O)(=O)Nc1ccc(-c2ccc(-c3ccc4c(c3)COC4=O)s2)cc1
